In ChEMBL document CHEMBL1138668, “Structural studies on bioactive compounds. 39. Biological consequences of the structural modification of DHFR-inhibitory 2,4-diamino-6-(4-substituted benzylamino-3-nitrophenyl)-6-ethylpyrimidines ('benzoprims')” (J Med Chem, 2004):
pIC50: −log10 of the molar value.

What was measured:
[1] = tested on: HT-29; test: Growth inhibitory activity against human HT-29 cell line; type: functional
Outline: (§1)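 HCT-116 or HT29 colon cells in RPMI 1640 with L-glutamine and 10% heat-inactivated FBS, 37 °C, 5% CO2. Cells were plated at densities suited to the growth rate and allowed to attach 4–24 h. Drug from 10 mM DMSO stocks was then added and cells incubated 4 days. MTT readout: 4 h with MTT, formazan dissolved in DMSO:glycine buffer (4:1), A550. A time-zero plate gave the starting density. Values are GI50, mean of three experiments.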

[2] = tested on: HCT-116; test: Growth inhibitory activity against human HCT116 cell line; type: functional; outline: as §1
[3] = tested on: HT-29; test: Growth inhibitory activity against human HT-29 cell line in presence of Hypoxanthine thymidine(HT); type: functional
Outline: (§2)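 Same 4-day MTT growth assay in HCT-116 or HT29 cells, with hypoxanthine 100 µM and thymidine 20 µM (final) added together with the drug. Hypoxanthine stock was in 10 mM NaOH and thymidine in water. Readout was A550 against a time-zero plate. GI50 is the mean of three experiments.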

[4] = tested on: HCT-116; test: Growth inhibitory activity against human HCT116 cell line in presence of Hypoxanthine thymidine(HT); type: functional; outline: as §2
[5] = target: T1, Dihydrofolate reductase (Rattus norvegicus, UniProt Q920D2); test: Inhibitory activity against rat liver Dihydrofolate reductase; conditions: read-out: I50
T1 sequence (Q920D2 whole entry): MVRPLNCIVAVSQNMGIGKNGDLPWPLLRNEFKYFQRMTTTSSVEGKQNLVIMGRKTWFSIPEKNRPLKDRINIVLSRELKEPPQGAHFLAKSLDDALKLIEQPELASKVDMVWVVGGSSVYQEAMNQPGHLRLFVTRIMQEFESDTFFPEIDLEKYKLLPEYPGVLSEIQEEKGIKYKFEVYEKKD

| SMILES | GI50 [1] | GI50 [2] | GI50 [3] | GI50 [4] | pIC50 [5] |
| --- | --- | --- | --- | --- | --- |
| Nc1ncc(-c2ccc(NCc3ccc(Cl)cc3)c([N+](=O)[O-])c2)cn1 | 17 µM | 3 µM | 25 µM | 5 µM | – |
| Nc1ncc(-c2ccc(Cl)c([N+](=O)[O-])c2)cn1 | > 50 µM | > 50 µM | > 50 µM | > 50 µM | – |
| CCc1nc(N)nc(N)c1-c1ccc2[nH]c(-c3ccc(F)cc3)[n+]([O-])c2c1 | 46 µM | 17 µM | 39 µM | 22 µM | – |
| CN(Cc1cnc2nc(N)nc(N)c2n1)c1ccc(C(=O)N[C@@H](CCC(=O)O)C(=O)O)cc1 [METHOTREXATE] | 0.07 µM | 0.01 µM | > 50 µM | > 50 µM | – |
| CCc1nc(N)nc(N)c1-c1ccc(Cl)c([N+](=O)[O-])c1 | 3.8 µM | 0.25 µM | 40 µM | 38 µM | – |
| CCc1nc(N)nc(N)c1-c1ccc2[nH]c(-c3ccc(Cl)cc3)[n+]([O-])c2c1 | > 50 µM | 9 µM | > 50 µM | 9 µM | – |
| CN(Cc1ccccc1)c1ccc(-c2cnc(N)nc2)cc1[N+](=O)[O-] | 14 µM | > 50 µM | 17 µM | > 50 µM | – |
| CCc1nc(N)nc(N)c1-c1ccc(NCc2ccccc2OC)c([N+](=O)[O-])c1 | 1.5 µM | 0.08 µM | 11.6 µM | 7.5 µM | – |
| CCc1nc(N)nc(N)c1-c1ccc2nn(-c3ccccc3)[n+]([O-])c2c1 | – | – | – | – | 5.57 |
| Nc1nc(N)c2[nH]c(Cc3ccc(Cl)c(Cl)c3)nc2n1 | – | – | – | – | 3.60 |
| COc1cc(NCc2ccc3nc(N)nc(N)c3c2C)cc(OC)c1OC [TRIMETREXATE] | 0.01 µM | 0.01 µM | 21 µM | 19 µM | – |
| Nc1ncc(-c2ccc(NCc3ccc(F)cc3)c([N+](=O)[O-])c2)cn1 | 41 µM | 48 µM | 38 µM | 47 µM | – |
| CCc1nc(N)nc(N)c1-c1ccc(NCc2ccc(Cl)c(Cl)c2)c([N+](=O)[O-])c1 | – | – | – | – | 8.10 |
| CCc1nc(N)nc(N)c1-c1ccc(N(C)Cc2ccccc2)c([N+](=O)[O-])c1 | 0.48 µM | 0.08 µM | 9.2 µM | 7.4 µM | – |
